Assay [1] deals with P2Y purinoceptor 2 (Homo sapiens, UniProt P41231). The assay is described as follows: Antagonist activity at human recombinant P2Y2 receptor in 1321N1 cells assessed as inhibition of UTP-induced calcium mobilization. It counts as functional, cell-based. The procedure, abridged: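 Human P2Y2 receptor recombinantly expressed in 1321N1 astrocytoma cells. Calcium mobilization evoked by 1 uM UTP (ca. 50-80% of maximal effect) was read with the fluorescent Ca2+ dye Fura-2 on a fluorescence plate reader. IC50 was taken from inhibition of the UTP response.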
P2Y purinoceptor 2 (Homo sapiens, UniProt P41231), sequence (P41231 whole entry): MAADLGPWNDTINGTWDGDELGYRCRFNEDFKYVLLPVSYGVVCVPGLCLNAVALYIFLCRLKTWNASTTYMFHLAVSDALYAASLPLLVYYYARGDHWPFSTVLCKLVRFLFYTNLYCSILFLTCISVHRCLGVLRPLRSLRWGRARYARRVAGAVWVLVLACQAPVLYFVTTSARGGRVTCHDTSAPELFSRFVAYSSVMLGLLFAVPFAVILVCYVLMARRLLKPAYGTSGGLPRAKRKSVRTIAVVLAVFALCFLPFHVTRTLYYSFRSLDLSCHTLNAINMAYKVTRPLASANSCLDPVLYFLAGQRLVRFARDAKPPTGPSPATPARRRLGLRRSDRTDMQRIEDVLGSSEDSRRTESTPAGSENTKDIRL

The target in assay [2] is P2Y purinoceptor 2 (Mus musculus, UniProt P35383). The assay is described as follows: Antagonist activity at mouse P2Y2 receptor in mouse NG108-15 cells assessed as inhibition of UTP-induced calcium mobilization. It counts as functional, cell-based. The procedure, abridged:
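Mouse P2Y2 receptor natively expressed in NG108-15 neuroblastoma x glioma hybrid cells. Calcium mobilization evoked by 3 uM UTP (ca. 50-80% of maximal effect) was read with the fluorescent Ca2+ dye Fura-2 on a fluorescence plate reader. IC50 was taken from inhibition of the UTP response.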
For orientation: Calcium flux is commonly read through the fluorescence of an indicator in the cells.

For a further assay, the target named is P2Y purinoceptor 6 (Rattus norvegicus, UniProt Q63371). The assay is described as follows: Antagonist activity at rat P2Y6 receptor. It counts as functional.
P2Y purinoceptor 6, sequence (Q63371 whole entry): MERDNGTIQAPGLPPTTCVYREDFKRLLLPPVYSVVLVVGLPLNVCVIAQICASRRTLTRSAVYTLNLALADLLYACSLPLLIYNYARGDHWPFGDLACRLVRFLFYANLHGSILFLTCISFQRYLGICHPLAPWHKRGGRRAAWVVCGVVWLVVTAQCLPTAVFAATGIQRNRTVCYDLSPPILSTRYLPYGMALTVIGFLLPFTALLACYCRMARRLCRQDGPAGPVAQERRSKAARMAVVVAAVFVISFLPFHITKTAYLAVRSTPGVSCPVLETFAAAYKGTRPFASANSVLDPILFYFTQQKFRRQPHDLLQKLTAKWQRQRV
Assay [3] addresses T1, Ectonucleoside triphosphate diphosphohydrolase 1 (Rattus norvegicus, UniProt P97687).
T1 sequence (P97687 whole entry): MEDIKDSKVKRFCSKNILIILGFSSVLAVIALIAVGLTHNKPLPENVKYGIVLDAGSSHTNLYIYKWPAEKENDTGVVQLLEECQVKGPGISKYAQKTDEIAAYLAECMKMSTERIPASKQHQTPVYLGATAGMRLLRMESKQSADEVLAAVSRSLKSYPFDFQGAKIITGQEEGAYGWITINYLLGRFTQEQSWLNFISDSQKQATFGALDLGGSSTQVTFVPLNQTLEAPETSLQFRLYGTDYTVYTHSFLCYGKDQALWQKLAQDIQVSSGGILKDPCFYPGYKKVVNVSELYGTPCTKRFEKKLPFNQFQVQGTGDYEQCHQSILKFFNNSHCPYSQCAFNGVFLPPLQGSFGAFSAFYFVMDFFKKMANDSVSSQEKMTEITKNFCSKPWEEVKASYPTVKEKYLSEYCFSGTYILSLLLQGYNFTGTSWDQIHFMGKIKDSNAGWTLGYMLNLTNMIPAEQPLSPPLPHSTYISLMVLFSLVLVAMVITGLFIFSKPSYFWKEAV
The assay is described as follows: Inhibition of rat NTPDase 1.

A further assay concerns the target T2, 5'-nucleotidase (Rattus norvegicus, UniProt P21588).
T2 sequence (P21588 whole entry): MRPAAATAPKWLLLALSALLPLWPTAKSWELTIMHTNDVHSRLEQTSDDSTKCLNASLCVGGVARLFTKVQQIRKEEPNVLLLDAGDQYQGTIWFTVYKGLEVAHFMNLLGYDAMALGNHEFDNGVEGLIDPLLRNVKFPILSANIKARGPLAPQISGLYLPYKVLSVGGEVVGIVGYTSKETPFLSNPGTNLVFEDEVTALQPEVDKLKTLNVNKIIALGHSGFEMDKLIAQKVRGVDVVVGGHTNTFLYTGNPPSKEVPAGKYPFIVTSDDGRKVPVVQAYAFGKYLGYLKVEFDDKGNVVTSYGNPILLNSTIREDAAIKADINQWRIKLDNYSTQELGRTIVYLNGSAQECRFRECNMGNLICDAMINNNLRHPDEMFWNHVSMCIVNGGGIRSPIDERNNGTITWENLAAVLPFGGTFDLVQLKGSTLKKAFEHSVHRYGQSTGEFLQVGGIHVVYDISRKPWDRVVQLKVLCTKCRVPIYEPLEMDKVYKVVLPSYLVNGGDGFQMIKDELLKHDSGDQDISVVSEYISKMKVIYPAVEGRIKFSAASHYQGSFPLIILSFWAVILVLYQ
The assay is described as follows: Inhibition of rat ecto-5'-nucleotidase.

A further assay addresses P2Y purinoceptor 4 (Homo sapiens, UniProt P51582). The assay is described as follows: Antagonist activity at human P2Y4 receptor. It counts as functional.

The IC50 is the midpoint of a concentration-inhibition curve. For orientation: Ki means a dissociation constant, usually derived from enzyme kinetics or from competition with a known ligand.

P2Y purinoceptor 2 (Mus musculus, UniProt P35383), sequence (P35383 whole entry): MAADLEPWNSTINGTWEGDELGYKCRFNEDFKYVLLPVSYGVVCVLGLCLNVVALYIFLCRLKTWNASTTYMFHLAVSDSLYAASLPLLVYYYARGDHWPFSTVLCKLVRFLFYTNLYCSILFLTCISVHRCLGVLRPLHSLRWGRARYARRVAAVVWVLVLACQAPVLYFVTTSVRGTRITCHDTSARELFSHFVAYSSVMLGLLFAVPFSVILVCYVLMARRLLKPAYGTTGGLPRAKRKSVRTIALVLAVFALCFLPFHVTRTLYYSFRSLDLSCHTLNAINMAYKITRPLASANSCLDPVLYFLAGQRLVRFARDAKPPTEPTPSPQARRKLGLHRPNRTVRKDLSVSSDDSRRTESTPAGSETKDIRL
P2Y purinoceptor 4, sequence (P51582 whole entry): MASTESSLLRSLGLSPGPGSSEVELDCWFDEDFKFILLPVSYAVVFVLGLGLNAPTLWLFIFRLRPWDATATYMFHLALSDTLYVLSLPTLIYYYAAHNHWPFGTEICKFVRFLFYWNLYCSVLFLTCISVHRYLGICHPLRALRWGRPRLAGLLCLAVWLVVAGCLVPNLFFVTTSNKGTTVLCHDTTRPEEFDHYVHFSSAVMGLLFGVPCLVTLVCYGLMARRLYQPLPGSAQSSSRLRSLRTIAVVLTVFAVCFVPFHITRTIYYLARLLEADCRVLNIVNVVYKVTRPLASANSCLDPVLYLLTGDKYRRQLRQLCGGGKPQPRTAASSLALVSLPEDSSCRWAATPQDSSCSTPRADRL

Regarding `Cc1ccc(Nc2cc(S(=O)(=O)O)c(N)c3c2C(=O)c2ccccc2C3=O)c(C)c1`, the figures for the IC50 at P2Y purinoceptor 2 [1] and on P2Y purinoceptor 2 [2] were 5.43 µM and 9 µM, respectively.

As to `Cc1ccc(C)c(Nc2cc(S(=O)(=O)O)c(N)c3c2C(=O)c2ccccc2C3=O)c1`, the IC50 on P2Y purinoceptor 2 [1] is 30.3 µM; at P2Y purinoceptor 2 [2], 17 µM.

As for `Cc1ccccc1Nc1cc(S(=O)(=O)O)c(N)c2c1C(=O)c1ccccc1C2=O`, the 50% inhibitory concentration (IC50) was 16.2 µM at P2Y purinoceptor 2 [1] and 10 µM at P2Y purinoceptor 2 [2].

`COc1ccccc1Nc1cc(S(=O)(=O)O)c(N)c2c1C(=O)c1ccccc1C2=O`: the IC50 on P2Y purinoceptor 6 was greater than 100 µM; at P2Y purinoceptor 2 [1] it was 9.82 µM; at P2Y purinoceptor 2 [2], 9 µM; against P2Y purinoceptor 4, 50 µM. The Ki (in assay [3]; at 5'-nucleotidase) was greater than 100 µM each time.

For the molecule `Nc1c(S(=O)(=O)O)cc(Nc2cccc(Cl)c2)c2c1C(=O)c1ccccc1C2=O`, the IC50 was greater than 30 µM on P2Y purinoceptor 2 [1] and greater than 100 µM on P2Y purinoceptor 2 [2].

As to `Nc1c(S(=O)(=O)O)cc(Nc2ccc(Cl)cc2)c2c1C(=O)c1ccccc1C2=O`, the IC50 at P2Y purinoceptor 2 [1] was 5.31 µM.

Take `CC(=O)Nc1ccc(Nc2cc(S(=O)(=O)O)c(N)c3c2C(=O)c2ccccc2C3=O)cc1`: the half-maximal inhibitory concentration (IC50) was determined as 5.81 µM on P2Y purinoceptor 2 [1] and 12 µM on P2Y purinoceptor 2 [2].

On to `CC(=O)c1ccc(Nc2cc(S(=O)(=O)O)c(N)c3c2C(=O)c2ccccc2C3=O)cc1`, for which, at P2Y purinoceptor 2 [2], the half-maximal inhibitory concentration (IC50) was greater than 100 µM.

Consider `CCOc1ccc(Nc2cc(S(=O)(=O)O)c(N)c3c2C(=O)c2ccccc2C3=O)cc1`, for which the IC50 on P2Y purinoceptor 2 [1] was 11.5 µM; at P2Y purinoceptor 2 [2] it was 9 µM.

Take `COc1ccc(Nc2cc(S(=O)(=O)O)c(N)c3c2C(=O)c2ccccc2C3=O)cc1`: the 50% inhibitory concentration (IC50) at P2Y purinoceptor 2 [1] came to 11.5 µM; at P2Y purinoceptor 2 [2], 17 µM.

As for `Nc1c(S(=O)(=O)O)cc(Nc2ccc(Nc3ccccc3)cc2)c2c1C(=O)c1ccccc1C2=O`, on P2Y purinoceptor 2 [1], the concentration for half-maximal inhibition (IC50) turned out to be 3.93 µM.

`CCc1ccccc1Nc1cc(S(=O)(=O)O)c(N)c2c1C(=O)c1ccccc1C2=O`: the figures for the IC50 on P2Y purinoceptor 2 [1] and at P2Y purinoceptor 2 [2] were 9.26 µM and 24 µM, respectively.

For `Cc1cccc(Nc2cc(S(=O)(=O)O)c(N)c3c2C(=O)c2ccccc2C3=O)c1C`, the IC50 at P2Y purinoceptor 2 [1] worked out at 7.95 µM; on P2Y purinoceptor 2 [2], 14 µM.

With `CCOc1ccccc1Nc1cc(S(=O)(=O)O)c(N)c2c1C(=O)c1ccccc1C2=O`, the IC50 amounted to 15 µM on P2Y purinoceptor 2 [1] and 17 µM at P2Y purinoceptor 2 [2].

For the molecule `Cc1ccc(Nc2cc(S(=O)(=O)O)c(N)c3c2C(=O)c2ccccc2C3=O)cc1`, the IC50 at P2Y purinoceptor 2 [1] turned out to be 24.9 µM; on P2Y purinoceptor 2 [2] it was 27 µM.

`Nc1c(S(=O)(=O)O)cc(Nc2cccc([N+](=O)[O-])c2)c2c1C(=O)c1ccccc1C2=O`: the concentration for half-maximal inhibition (IC50) at P2Y purinoceptor 2 [2] was greater than 100 µM.

Turning to `Cc1cccc(Nc2cc(S(=O)(=O)O)c(N)c3c2C(=O)c2ccccc2C3=O)c1`, the IC50 at P2Y purinoceptor 2 [1] came out at 3.04 µM; on P2Y purinoceptor 2 [2], 22 µM.

For `Nc1c(S(=O)(=O)O)cc(Br)c2c1C(=O)c1ccccc1C2=O` [BROMAMINIC ACID], on P2Y purinoceptor 2 [2], the IC50 is greater than 100 µM.

On to `Nc1c(S(=O)(=O)O)cc(Nc2ccc(Nc3nc(Cl)nc(Nc4cccc(S(=O)(=O)O)c4)n3)c(S(=O)(=O)O)c2)c2c1C(=O)c1ccccc1C2=O` [RB 2], for which the figures for the IC50 at P2Y purinoceptor 2 [1] and at P2Y purinoceptor 2 [2] were 1.85 µM and 5 µM, respectively.

The values are drawn from ChEMBL document CHEMBL1141609, “Combinatorial synthesis of anilinoanthraquinone derivatives and evaluation as non-nucleotide-derived P2Y2 receptor antagonists” (Bioorg Med Chem Lett, 2008).
